Results published in ChEMBL document CHEMBL4014347, “Targeting Mycolic Acid Transport by Indole-2-carboxamides for the Treatment of Mycobacterium abscessus Infections” (J Med Chem, 2017).
≈ marks a conversion by molar mass, not a printed value.

Tests used:
Vero = assay: Cytotoxicity against African green monkey Vero cells; format: cell-based; conditions: Chlorocebus sabaeus
[1] = Selectivity index, ratio of IC50 for African green monkey Vero cells to MIC for Mycobacterium abscessus CIP104536; format: toxicity; conditions: read-out: Selectivity Index
[2] = Selectivity index, ratio of IC50 for African green monkey Vero cells to MIC=<90 for Mycobacterium tuberculosis; format: toxicity; conditions: read-out: Selectivity Index
[3] = test system: Mycobacterium tuberculosis; assay: Antibacterial activity against Mycobacterium tuberculosis by AlamarBlue assay; format: functional
[4] = test system: Mycobacteroides abscessus; assay: Antibacterial activity against Mycobacterium abscessus CIP104536 after 3 to 5 days by two fold serial dilution method; format: functional
Summary of the method: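 Broth microdilution per CLSI in cation-adjusted Mueller–Hinton broth; exponential-phase inoculum 5 × 10^6 CFU/mL; two-fold serial dilutions from highest concentration, solvent wells as control; 30 °C for 3−5 days; MIC read visually and confirmed by absorbance at 560 nm; triplicate on three independent occasions.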

[5] = test system: Mycobacteroides abscessus; assay: Antibacterial activity against Mycobacterium abscessus CIP_PIPD1 harboring MAB_4508 g925c/A309P mutant after 3 to 5 days by two fold serial dilution method; format: functional
Summary of the method: (§1)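 Broth microdilution in cation-adjusted Mueller−Hinton broth per CLSI; inoculum 5 × 10^6 CFU/mL of exponential-phase bacteria; two-fold serial dilutions, solvent-only wells as control; 30 °C for 3−5 days; MIC read visually and confirmed by absorbance at 560 nm; triplicate on three independent occasions.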

[6] = test system: Mycobacteroides abscessus; assay: Antibacterial activity against Mycobacterium abscessus CIP_OK4-10 harboring MAB_4508 g925c/A309P mutant after 3 to 5 days by two fold serial dilution method; format: functional; summary of the method: as §1
[7] = test system: Mycobacteroides abscessus; assay: Antibacterial activity against non CF patient derived Mycobacterium abscessus subsp. abscessus isolate CIP104536 smooth variant after 3 to 5 days by two fold serial dilution method; format: functional; summary of the method: as §1
[8] = test system: Mycobacterium tuberculosis; assay: Inhibition of C-terminal His-tagged Mycobacterium tuberculosis Ag85C expressed in Escherichia coli C41 (DE3) at 2.5 to 50 uM after 1 hr by resorufin butyrate-based fluorescence assay
Summary of the method: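 Purified Ag85C mycolyltransferase activity measured with the fluorescent probe resorufin butyrate; compounds tested at 2.5 to 50 μM.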

SMILES	MIC=<90 [3] [µg/mL]	MIC [4] [µg/mL]	further results
O=C(NC12CC3CC(CC(C3)C1)C2)c1cc2ccc(Br)cc2[nH]1	0.0156 (≈ 0.0418 µM)	16 (≈ 42.9 µM)	IC50 (Vero): ≥ 64 µg/mL; selectivity ratio [1]: ≥ 4; selectivity ratio [2]: ≥ 4100
NNC(=O)c1ccncc1 [ISONIAZID]	0.04 (≈ 0.292 µM)		IC50 (Vero): > 256 µg/mL; selectivity ratio [2]: > 6400
O=C(NC1Cc2ccccc2C1)c1cc2c(Cl)cc(Cl)cc2[nH]1	0.25 (≈ 0.724 µM)	> 32	
Cc1ccc2cc(C(=O)NC3CCCCCC3)[nH]c2c1	0.0313 (≈ 0.116 µM)	0.25 (≈ 0.925 µM)	
Cc1cc(C)c2cc(CNC(=O)C3CCCCCC3)[nH]c2c1	16 (≈ 53.6 µM)	> 32	
Cc1cccc2[nH]c(C(=O)NC3CCCCCC3)cc12	0.0313 (≈ 0.116 µM)	0.25 (≈ 0.925 µM)	
CC(C)=CCC/C(C)=C/CNC(=O)c1cc2c(Cl)cc(Cl)cc2[nH]1	4 (≈ 10.9 µM)	> 32	
C[C@@H]1[C@@H](NC(=O)c2cc3c(Cl)cc(Cl)cc3[nH]2)C[C@H]2C[C@@H]1C2(C)C	0.0078 (≈ 0.0214 µM)	128 (≈ 350 µM)	IC50 (Vero): 16 µg/mL (≈ 43.8 µM); selectivity ratio [1]: 0.125; selectivity ratio [2]: 2050
Cc1ccc2[nH]c(C(=O)NC3CCCCCC3)cc2c1	0.25 (≈ 0.925 µM)	0.25 (≈ 0.925 µM)	
Cc1ccccc1CN1CCC(O)(c2ccc(Cl)c(C(F)(F)F)c2)CC1			MIC [5]: 8 µg/mL (≈ 20.8 µM); MIC [6]: 8 µg/mL (≈ 20.8 µM); MIC [7]: 0.125 µg/mL (≈ 0.326 µM)
O=c1c2ccccc2[se]n1-c1ccccc1			inhibition [8]: Dose-dependent effect
Cc1cccc2cc(C(=O)NC3CCCCCC3)[nH]c12	1 (≈ 3.7 µM)	16 (≈ 59.2 µM)	
CCCCCCCCNC(=O)c1cc2c(Cl)cc(Cl)cc2[nH]1	128 (≈ 375 µM)	> 32	
O=C(NC1CCCCCC1)c1cc2c(F)cc(F)cc2[nH]1	0.031 (≈ 0.106 µM)	0.125 (≈ 0.428 µM)	
C[C@@H](NC(=O)c1cc2c(Cl)cc(Cl)cc2[nH]1)C1CCCCC1	2 (≈ 5.9 µM)	0.5 (≈ 1.47 µM)	
